Measurements taken from ChEMBL document CHEMBL1122582, “Pyridonecarboxylic acids as antibacterial agents. 2. Synthesis and structure-activity relationships of 1,6,7-trisubstituted 1,4-dihydro-4-oxo-1,8-naphthyridine-3-carboxylic acids, including enoxacin, a new antibacterial agent” (J Med Chem, 1984).
In brackets after ≈: the same amount, converted by molar mass.

Assays:
Assay type in all cases: functional
Escherichia coli [1] = test: Antibacterial activity against Escherichia coli NIHJ JC-2
How it was run: (§1)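 Twofold agar dilution on Mueller-Hinton agar (pH 7.4). Inocula of approximately 10⁶ colony-forming units; growth read after 20-h incubation at 37 °C. MIC is given in micrograms per milliliter.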

Staphylococcus aureus [2] = test: Antibacterial activity against Staphylococcus aureus 209PJC-1; how it was run: as §1
Pseudomonas aeruginosa [3] = test: Antibacterial activity against Pseudomonas aeruginosa Tsuchijima; how it was run: as §1
Escherichia coli [4] = test: Median effective dose against Escherichia coli P-5101 causing systemic infections.
How it was run: (§2)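 Male Std-ddY mice (20 ± 2 g), groups of 10 or more, infected ip with E. coli P-5101 (9×10^6 cells). Compounds were suspended in 0.2% sodium carboxymethylcellulose and dosed orally at 0 and 6 h postinfection. Survival was scored after 1 week and the ED50 derived in mg/kg.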

Pseudomonas aeruginosa [5] = test: Median effective dose against Pseudomonas aeruginosa 12 causing systemic infections
How it was run: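 Male Std-ddY mice (20 ± 2 g), groups of 10 or more, infected ip with P. aeruginosa 12 (4×10^3 cells). Compounds were suspended in 0.2% sodium carboxymethylcellulose and given orally at 0 and 6 h postinfection. Survival was scored after 1 week and the ED50 derived in mg/kg.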

Staphylococcus aureus [6] = test: Median effective dose against Staphylococcus aureus 50774 causing systemic infections
How it was run: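 Systemic infection given iv with S. aureus 50774 (5×10^8 cells) to male Std-ddY mice (20 ± 2 g), 10 or more per group. Oral dosing of compound suspended in 0.2% sodium carboxymethylcellulose at 0 and 6 h postinfection. ED50 in mg/kg from survival scored after 2 weeks.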

Escherichia coli [7] = test: Median effective dose against Escherichia coli P-5101 causing systemic infections; how it was run: as §2

SMILES | MIC (Escherichia coli [1]) [µg/mL] | MIC (Staphylococcus aureus [2]) [µg/mL] | MIC (Pseudomonas aeruginosa [3]) [µg/mL] | ED50 (Escherichia coli [4]) [mg/kg] | ED50 (Pseudomonas aeruginosa [5]) [mg/kg] | ED50 (Staphylococcus aureus [6]) [mg/kg] | ED50 (Escherichia coli [7]) [mg/kg]
CCn1cc(C(=O)O)c(=O)c2cc(F)c(N3CCN(C=O)CC3)nc21 | 1.56 (≈ 4.48 µM) | 3.13 (≈ 8.99 µM) | 12.5 (≈ 35.9 µM) | – | – | – | –
CCn1cc(C(=O)O)c(=O)c2ccc(N3CCN(C)CC3)nc21 | 6.25 (≈ 19.8 µM) | 25 (≈ 79 µM) | 25 (≈ 79 µM) | – | – | – | –
O=C(O)c1cn(C(F)F)c2nc(N3CCNCC3)c(F)cc2c1=O | 0.78 (≈ 2.28 µM) | 6.25 (≈ 18.3 µM) | 6.25 (≈ 18.3 µM) | – | – | – | –
CN1CCN(c2nc3c(cc2F)c(=O)c(C(=O)O)cn3CCF)CC1 | 0.2 (≈ 0.568 µM) | 0.78 (≈ 2.21 µM) | 1.56 (≈ 4.43 µM) | – | – | – | –
CCn1cc(C(=O)O)c(=O)c2cc(N)c(N3CCN(C)CC3)nc21 | 1.56 (≈ 4.71 µM) | 25 (≈ 75.4 µM) | 12.5 (≈ 37.7 µM) | – | – | – | –
CCn1cc(C(=O)O)c(=O)c2cc(C#N)c(N3CCCC3)nc21 | 12.5 (≈ 40 µM) | 3.13 (≈ 10 µM) | 25 (≈ 80 µM) | – | – | – | –
CCn1cc(C(=O)O)c(=O)c2cc(F)c(N3CCN(Cc4ccccc4)CC3)nc21 | 6.25 (≈ 15.2 µM) | 0.78 (≈ 1.9 µM) | 12.5 (≈ 30.5 µM) | – | – | – | –
CCn1cc(C(=O)O)c(=O)c2cc(F)c(N3CCCCC3)nc21 | 6.25 (≈ 19.6 µM) | 0.78 (≈ 2.44 µM) | 12.5 (≈ 39.1 µM) | – | – | – | –
C=Cn1cc(C(=O)O)c(=O)c2cc(F)c(N3CCN(C)CC3)nc21 | 0.2 (≈ 0.602 µM) | 3.13 (≈ 9.42 µM) | 0.78 (≈ 2.35 µM) | 1.1 | 3.7 | 10.5 | –
CCCN1CCN(c2nc3c(cc2F)c(=O)c(C(=O)O)cn3CC)CC1 | 1.56 (≈ 4.3 µM) | 1.56 (≈ 4.3 µM) | 12.5 (≈ 34.5 µM) | – | – | – | –
CCn1cc(C(=O)O)c(=O)c2cc(F)c(N3CCN(C(C)=O)CC3)nc21 | 3.13 (≈ 8.64 µM) | 3.13 (≈ 8.64 µM) | 50 (≈ 138 µM) | – | – | – | –
CCn1cc(C(=O)O)c(=O)c2cc(N)c(N3CCNCC3)nc21 | 3.13 (≈ 9.86 µM) | > 100 | 6.25 (≈ 19.7 µM) | – | – | – | –
CCn1cc(C(=O)O)c(=O)c2cc([N+](=O)[O-])c(N3CCN(C)CC3)nc21 | 3.13 (≈ 8.66 µM) | 12.5 (≈ 34.6 µM) | 50 (≈ 138 µM) | – | – | – | –
CCn1cc(C(=O)O)c(=O)c2cc(Cl)c(N3CCN(C)CC3)nc21 | 1.56 (≈ 4.45 µM) | 6.25 (≈ 17.8 µM) | 12.5 (≈ 35.6 µM) | – | – | – | –
CCn1cc(C(=O)O)c(=O)c2cc([N+](=O)[O-])c(N3CCCC3)nc21 | 100 (≈ 301 µM) | 25 (≈ 75.2 µM) | > 100 | – | – | – | –
CCn1cc(C(=O)O)c(=O)c2ccc(C)nc21 [NALIDIXIC ACID] | 1.56 (≈ 6.72 µM) | – | 50 (≈ 215 µM) | – | – | – | –
CCn1cc(C(=O)O)c(=O)c2cnc(N3CCNCC3)nc21 [PIPEMIDIC ACID] | – | 6.25 (≈ 20.6 µM) | 6.25 (≈ 20.6 µM) | – | 70.8 | – | 12.8
CCn1cc(C(=O)O)c(=O)c2cc(C#N)c(N3CCNCC3)nc21 | 1.56 (≈ 4.77 µM) | 6.25 (≈ 19.1 µM) | 6.25 (≈ 19.1 µM) | – | – | – | –
CCn1cc(C(=O)O)c(=O)c2cc(F)c(N3CCCNCC3)nc21 | 0.78 (≈ 2.33 µM) | 1.56 (≈ 4.67 µM) | 1.56 (≈ 4.67 µM) | – | – | – | –
